In the M2OR odorant receptor database:
Where a chain is given by its changes, count along the chain named.

Legend:
Settings in all cases: stereoisomer not certain
[1] = target: T1, OR11H2 (Homo sapiens) (UniProt Q8NH07)
T1 sequence (whole entry): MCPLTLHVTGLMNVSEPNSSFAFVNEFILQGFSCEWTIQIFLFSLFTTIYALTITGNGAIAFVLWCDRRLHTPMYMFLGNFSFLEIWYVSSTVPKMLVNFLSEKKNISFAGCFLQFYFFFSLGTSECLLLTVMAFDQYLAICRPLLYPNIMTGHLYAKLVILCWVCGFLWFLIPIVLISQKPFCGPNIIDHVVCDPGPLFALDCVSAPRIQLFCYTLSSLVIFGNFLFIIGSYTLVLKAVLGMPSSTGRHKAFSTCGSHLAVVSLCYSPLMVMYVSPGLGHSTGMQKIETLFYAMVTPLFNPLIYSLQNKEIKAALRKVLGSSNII
Procedure, shortened: (§1)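 Each receptor–molecule pair is labelled responsive or non-responsive (inactive) according to whether the original authors judged the measured signal statistically different from baseline. The data were taken from the main text and supplementary material of published papers and checked for typos and inconsistencies. Assay methods differed by source, with transient luciferase assays in mammalian cell lines being common.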

[2] = target: T2, OR11H4 (Homo sapiens) (UniProt Q8NGC9)
T2 sequence (whole entry): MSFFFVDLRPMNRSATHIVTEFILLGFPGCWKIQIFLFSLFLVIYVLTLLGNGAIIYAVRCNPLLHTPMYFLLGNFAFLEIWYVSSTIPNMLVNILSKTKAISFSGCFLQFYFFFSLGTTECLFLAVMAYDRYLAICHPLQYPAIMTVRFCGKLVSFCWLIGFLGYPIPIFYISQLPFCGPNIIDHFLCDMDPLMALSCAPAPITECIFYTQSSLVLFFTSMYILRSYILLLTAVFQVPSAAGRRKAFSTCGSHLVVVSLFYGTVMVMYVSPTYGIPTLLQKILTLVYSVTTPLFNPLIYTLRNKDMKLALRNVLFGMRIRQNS
Procedure, shortened: as §1

[3] = target: T3, OR11H6 (Homo sapiens) (UniProt Q8NGC7)
T3 sequence (whole entry): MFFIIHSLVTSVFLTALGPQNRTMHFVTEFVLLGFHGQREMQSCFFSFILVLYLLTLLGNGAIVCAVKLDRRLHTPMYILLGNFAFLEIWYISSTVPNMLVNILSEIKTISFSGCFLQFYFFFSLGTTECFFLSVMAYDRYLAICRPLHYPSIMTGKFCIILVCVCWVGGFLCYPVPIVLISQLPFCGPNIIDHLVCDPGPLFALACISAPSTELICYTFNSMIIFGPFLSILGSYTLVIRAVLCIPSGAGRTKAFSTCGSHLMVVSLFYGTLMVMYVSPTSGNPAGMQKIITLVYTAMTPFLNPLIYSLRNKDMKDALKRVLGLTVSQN
Procedure, shortened: as §1

[4] = target: T4, OR11L1 (Homo sapiens) (UniProt Q8NGX0)
T4 sequence (whole entry): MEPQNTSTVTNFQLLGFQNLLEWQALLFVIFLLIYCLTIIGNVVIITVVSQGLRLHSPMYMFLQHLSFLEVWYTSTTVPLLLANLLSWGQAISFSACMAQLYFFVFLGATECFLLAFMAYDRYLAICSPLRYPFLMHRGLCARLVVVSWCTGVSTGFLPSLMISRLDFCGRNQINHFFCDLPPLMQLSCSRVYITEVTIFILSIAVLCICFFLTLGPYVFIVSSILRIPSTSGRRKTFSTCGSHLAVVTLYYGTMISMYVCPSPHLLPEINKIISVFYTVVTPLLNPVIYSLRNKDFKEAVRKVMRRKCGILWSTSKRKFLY
Procedure, shortened: as §1

[5] = target: T5, OR12D2 (Homo sapiens) (UniProt P58182)
T5 sequence (whole entry): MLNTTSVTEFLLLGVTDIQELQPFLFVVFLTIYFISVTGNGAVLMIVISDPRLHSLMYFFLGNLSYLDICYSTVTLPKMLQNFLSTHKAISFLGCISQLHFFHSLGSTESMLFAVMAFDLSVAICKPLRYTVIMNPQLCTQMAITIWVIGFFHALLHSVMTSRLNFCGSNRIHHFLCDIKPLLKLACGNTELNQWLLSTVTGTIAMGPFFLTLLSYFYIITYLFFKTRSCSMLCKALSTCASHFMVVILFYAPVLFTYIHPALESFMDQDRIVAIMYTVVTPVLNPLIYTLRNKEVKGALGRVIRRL
Procedure, shortened: as §1

[6] = target: T6, OR12D3 (Homo sapiens) (UniProt Q9UGF7)
T6 sequence (whole entry): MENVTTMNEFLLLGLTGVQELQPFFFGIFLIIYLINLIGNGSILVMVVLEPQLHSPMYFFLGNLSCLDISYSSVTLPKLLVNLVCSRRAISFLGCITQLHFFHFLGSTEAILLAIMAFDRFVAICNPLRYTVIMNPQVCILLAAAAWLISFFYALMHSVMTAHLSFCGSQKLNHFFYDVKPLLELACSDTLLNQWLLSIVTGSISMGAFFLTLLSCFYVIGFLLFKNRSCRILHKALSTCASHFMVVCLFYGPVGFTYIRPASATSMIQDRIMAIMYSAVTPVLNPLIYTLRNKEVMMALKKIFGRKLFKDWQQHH
Procedure, shortened: as §1

[7] = target: T7, OR13A1 (Homo sapiens) (UniProt Q8NGR1)
T7 sequence (whole entry): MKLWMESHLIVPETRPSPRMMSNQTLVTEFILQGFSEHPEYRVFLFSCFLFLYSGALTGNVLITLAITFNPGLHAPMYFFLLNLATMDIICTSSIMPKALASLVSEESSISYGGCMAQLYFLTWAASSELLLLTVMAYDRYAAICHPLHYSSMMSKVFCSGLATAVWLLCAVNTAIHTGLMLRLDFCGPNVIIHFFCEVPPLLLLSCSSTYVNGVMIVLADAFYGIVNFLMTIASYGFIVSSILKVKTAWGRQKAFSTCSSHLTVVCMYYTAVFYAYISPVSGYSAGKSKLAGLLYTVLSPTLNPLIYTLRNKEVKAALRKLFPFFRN
Procedure, shortened: as §1

[8] = target: T8, OR13C2 (Homo sapiens) (UniProt Q8NGS9)
T8 sequence (whole entry): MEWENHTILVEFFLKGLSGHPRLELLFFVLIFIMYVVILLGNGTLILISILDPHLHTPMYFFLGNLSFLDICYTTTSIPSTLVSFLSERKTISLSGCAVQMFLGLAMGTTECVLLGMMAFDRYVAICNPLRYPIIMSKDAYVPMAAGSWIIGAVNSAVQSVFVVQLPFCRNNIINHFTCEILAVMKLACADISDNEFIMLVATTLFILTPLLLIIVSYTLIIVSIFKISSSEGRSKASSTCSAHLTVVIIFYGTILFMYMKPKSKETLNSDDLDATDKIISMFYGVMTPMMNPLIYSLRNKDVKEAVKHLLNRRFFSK
Procedure, shortened: as §1

[9] = target: T9, OR13C3 (Homo sapiens) (UniProt Q8NGS6)
T9 sequence (whole entry): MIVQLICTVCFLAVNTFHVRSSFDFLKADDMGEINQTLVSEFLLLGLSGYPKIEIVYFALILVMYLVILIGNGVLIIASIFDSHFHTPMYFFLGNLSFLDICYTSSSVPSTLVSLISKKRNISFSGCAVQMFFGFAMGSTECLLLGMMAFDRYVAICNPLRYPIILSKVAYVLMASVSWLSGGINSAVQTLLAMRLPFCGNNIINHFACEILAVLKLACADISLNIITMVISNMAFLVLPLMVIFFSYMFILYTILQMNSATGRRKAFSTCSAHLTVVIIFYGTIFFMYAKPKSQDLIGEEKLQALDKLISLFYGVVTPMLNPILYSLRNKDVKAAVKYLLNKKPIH
Procedure, shortened: as §1

[10] = target: T10, OR13C4 (Homo sapiens) (UniProt Q8NGS5)
T10 sequence (whole entry): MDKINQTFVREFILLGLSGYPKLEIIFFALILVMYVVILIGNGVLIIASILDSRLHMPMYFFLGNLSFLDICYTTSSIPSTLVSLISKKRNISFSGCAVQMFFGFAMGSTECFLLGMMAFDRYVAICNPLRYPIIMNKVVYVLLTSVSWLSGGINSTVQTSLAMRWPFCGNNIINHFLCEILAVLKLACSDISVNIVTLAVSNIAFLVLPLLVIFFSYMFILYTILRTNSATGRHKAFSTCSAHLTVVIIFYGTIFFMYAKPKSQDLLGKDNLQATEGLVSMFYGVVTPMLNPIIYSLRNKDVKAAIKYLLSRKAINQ
Procedure, shortened: as §1

[11] = target: T11, OR13C5 (Homo sapiens) (UniProt Q8NGS8)
T11 sequence (whole entry): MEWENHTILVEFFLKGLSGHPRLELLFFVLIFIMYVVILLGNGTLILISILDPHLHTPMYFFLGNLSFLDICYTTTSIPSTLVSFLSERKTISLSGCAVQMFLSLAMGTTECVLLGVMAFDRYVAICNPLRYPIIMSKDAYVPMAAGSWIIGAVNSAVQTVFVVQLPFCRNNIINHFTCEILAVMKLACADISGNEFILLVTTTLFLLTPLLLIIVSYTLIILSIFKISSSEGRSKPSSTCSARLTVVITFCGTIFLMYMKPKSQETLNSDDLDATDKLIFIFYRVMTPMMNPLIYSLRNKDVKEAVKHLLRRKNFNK
Procedure, shortened: as §1

[12] = target: T12, OR13C8 (Homo sapiens) (UniProt Q8NGS7)
T12 sequence (whole entry): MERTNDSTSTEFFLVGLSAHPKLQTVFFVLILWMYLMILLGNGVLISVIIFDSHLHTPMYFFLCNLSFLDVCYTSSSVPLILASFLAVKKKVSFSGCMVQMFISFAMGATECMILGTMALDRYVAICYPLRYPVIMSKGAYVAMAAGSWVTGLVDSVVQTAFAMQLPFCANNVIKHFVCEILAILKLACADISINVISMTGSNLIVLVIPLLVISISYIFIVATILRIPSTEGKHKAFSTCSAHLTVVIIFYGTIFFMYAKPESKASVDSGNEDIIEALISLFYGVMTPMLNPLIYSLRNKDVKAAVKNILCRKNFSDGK
Procedure, shortened: as §1

[13] = target: T13, OR13C9 (Homo sapiens) (UniProt Q8NGT0)
T13 sequence (whole entry): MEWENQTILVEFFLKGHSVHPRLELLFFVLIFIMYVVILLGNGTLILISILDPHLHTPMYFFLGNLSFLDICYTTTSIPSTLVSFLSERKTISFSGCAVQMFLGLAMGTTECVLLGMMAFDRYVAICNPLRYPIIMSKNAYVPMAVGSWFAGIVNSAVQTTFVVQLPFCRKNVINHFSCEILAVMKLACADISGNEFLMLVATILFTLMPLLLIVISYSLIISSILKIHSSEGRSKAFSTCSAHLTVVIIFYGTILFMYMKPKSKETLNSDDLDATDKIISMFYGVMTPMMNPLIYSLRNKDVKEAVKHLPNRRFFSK
Procedure, shortened: as §1

[14] = target: T14, OR13D1 (Homo sapiens) (UniProt Q8NGV5)
T14 sequence (whole entry): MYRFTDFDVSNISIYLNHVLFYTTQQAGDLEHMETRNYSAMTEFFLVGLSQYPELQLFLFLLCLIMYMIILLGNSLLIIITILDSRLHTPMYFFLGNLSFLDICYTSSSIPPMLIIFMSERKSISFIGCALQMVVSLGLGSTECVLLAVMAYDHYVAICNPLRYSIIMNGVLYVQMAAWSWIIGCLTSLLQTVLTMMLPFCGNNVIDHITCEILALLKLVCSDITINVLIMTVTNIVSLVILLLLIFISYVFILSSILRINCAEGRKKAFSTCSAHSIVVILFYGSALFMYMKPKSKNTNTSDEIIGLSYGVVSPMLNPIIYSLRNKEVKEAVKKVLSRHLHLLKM
Procedure, shortened: as §1

[15] = target: T15, OR13F1 (Homo sapiens) (UniProt Q8NGS4)
T15 sequence (whole entry): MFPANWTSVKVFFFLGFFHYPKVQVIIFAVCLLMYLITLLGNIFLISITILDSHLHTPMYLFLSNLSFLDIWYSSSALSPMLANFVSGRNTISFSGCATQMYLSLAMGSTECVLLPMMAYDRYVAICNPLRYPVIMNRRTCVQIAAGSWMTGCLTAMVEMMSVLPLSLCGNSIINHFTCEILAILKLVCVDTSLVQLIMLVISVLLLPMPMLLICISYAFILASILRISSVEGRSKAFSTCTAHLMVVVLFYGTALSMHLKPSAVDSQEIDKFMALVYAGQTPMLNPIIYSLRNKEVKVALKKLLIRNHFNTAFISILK
Procedure, shortened: as §1

[16] = target: T16, OR13G1 (Homo sapiens) (UniProt Q8NGZ3)
T16 sequence (whole entry): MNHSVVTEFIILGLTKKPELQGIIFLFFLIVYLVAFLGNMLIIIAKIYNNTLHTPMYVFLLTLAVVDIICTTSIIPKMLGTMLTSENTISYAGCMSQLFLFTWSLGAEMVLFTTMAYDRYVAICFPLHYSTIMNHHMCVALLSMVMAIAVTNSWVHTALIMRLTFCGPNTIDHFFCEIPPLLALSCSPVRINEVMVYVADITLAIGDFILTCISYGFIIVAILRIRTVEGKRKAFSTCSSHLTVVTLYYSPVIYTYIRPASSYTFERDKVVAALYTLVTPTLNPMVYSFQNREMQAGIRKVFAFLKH
Procedure, shortened: as §1

[17] = target: T17, OR11H12 (Homo sapiens) (UniProt B2RN74)
T17 sequence (whole entry): T1 sequence (whole entry) with H7Q, S33T, I49T, R68W, Y156C, K181M, L199R, P269S
Procedure, shortened: as §1

Measured: odorant receptor agonist call

CCCCCC(=O)C(C)C(C)=O (stereo unspecified)
not listed: [17]
inactive: all other assays above

CCC1OC(=O)C(O)=C1C (stereo unspecified)
inactive: all assays above

CCCCCC(S)C(C)CO (stereo unspecified)
active: [1] | [13]
not listed: [17]
inactive: all other assays above

Cc1cnc(C)c(C)n1
inactive: all assays above
